{
  "source": "paper PMC4332700",
  "about": "(RSC advances, 2015)",
  "key": {"α-syn [1]": {"tested_on": "α-syn", "conditions": "on going from 1:1 to 5:1 EGCG/α-syn, published spectra; cited from earlier work"}, "α-syn [2]": {"tested_on": "α-syn", "assay": "15N-HSQC titration binding studies with 15N-labeled α-syn", "conditions": "for Binding locus on α-syn from titration shifts in 15N HSQC spectra: 200 or 400 µM α-syn, no added HFIP, 293 or 303 K"}, "α-synuclein": {"tested_on": "α-synuclein", "assay": "Inhibition of HFIP-induced α-syn amyloid formation", "format": "biochemical", "conditions": "for %-Inhib. of HFIP-induced α-syn amyloid formation: converted from the %-of-control ThT and CD values; for Formation of off-path (non-amyloid) precipitates in the inhibition assays: 2 vol-% HFIP assay, EGCG at 2:1 molar ratio", "procedure,_shortened": "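α-Syn (85 ± 5 μM; pH 6.6, 50 mM potassium phosphate, 50 mM NaCl) stirred at 37 ± 3 °C with test compound (1–4 molar equiv), then HFIP to 2 vol% after 4 h. Aliquots diluted to 4.5 μM α-syn every 2–6 h for CD, inhibitor-matched blank, [θ]218 and Δ[θ]196 read. At 16–18 h, ThT added (8-fold excess) and emission read. Values as %-of-uninhibited-control, converted to %-inhibition; mean of ≥2 experiments.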"}, "α-syn [3]": {"tested_on": "α-syn", "assay": "CD and visual inspection of EGCG/α-syn mixtures", "format": "biochemical", "conditions": "100 µM α-syn, 1:1 α-syn:EGCG, 1.5 vol-% HFIP; β-sheet signature at 24 hours"}, "[4]": {"assay": "NMR determination of folded state population of peptides", "format": "physicochemical", "conditions": "300K; for Folded state population (χF): based on NMR data"}, "α-syn [5]": {"tested_on": "α-syn", "conditions": "cited from earlier work"}},
  "data": [
    {"compound": "O=C(O[C@@H]1Cc2c(O)cc(O)cc2O[C@@H]1c1cc(O)c(O)c(O)c1)c1cc(O)c(O)c(O)c1", "note": "[EGCG, (−)-Epi-gallocatechin-3-gallate, reference compound]", "values": [
      {"measurement": "Upfield 1H shift for most α-syn HSQC peaks", "setting": "α-syn [1]", "value": 0.04, "unit": "ppm"},
      {"measurement": "Upfield shifts Δδ(1H) of α-syn HSQC peaks", "setting": "α-syn [2]; 200 µM α-syn, 50 mM phosphate, pH 6.5, 303K, 5 molar equivalents of EGCG", "value": "0.007 – 0.010 ppm"},
      {"measurement": "Binding locus on α-syn from titration shifts in 15N HSQC spectra", "setting": "α-syn [2]", "value": "shifts at C-terminal sites"},
      {"measurement": "%-Inhib. of HFIP-induced α-syn amyloid formation", "setting": "α-synuclein; 2 molar equiv. inhibitor", "value": "~ 65%"},
      {"measurement": "Time the random coil CD signature remained after HFIP addition", "setting": "α-syn [3]", "value": 8, "unit": "h"}
    ]},
    {"compound": "(Ac-YTTVCIRKYTG)2 (disulfide) [AcY-VCI-YTG]", "values": [
      {"measurement": "%-Inhib. of HFIP-induced α-syn amyloid formation", "setting": "α-synuclein; 2 molar equiv. inhibitor", "value": "~ 70%"},
      {"measurement": "Folded state population (χF)", "setting": "[4]", "value": 0.84}
    ]},
    {"compound": "(RWTTHCHRKWE)2 (disulfide) [RW-HCH-WE]", "values": [
      {"measurement": "Binding locus on α-syn from titration shifts in 15N HSQC spectra", "setting": "α-syn [2]", "value": "very large shifts were observed at C-terminal sites"},
      {"measurement": "%-Inhib. of HFIP-induced α-syn amyloid formation", "setting": "α-synuclein; 1 molar equiv. inhibitor", "value": "~ 65%"},
      {"measurement": "%-Inhib. of HFIP-induced α-syn amyloid formation", "setting": "α-synuclein; 2 molar equiv. inhibitor", "value": "≥ 75", "unit": "%"},
      {"measurement": "Formation of off-path (non-amyloid) precipitates in the inhibition assays", "setting": "α-synuclein", "value": "co-precipitates"},
      {"measurement": "β-sheet population", "setting": "[4]", "value": 94, "unit": "%"},
      {"measurement": "Folded state population (χF)", "setting": "[4]", "value": "0.94±0.02"}
    ]},
    {"compound": "(RYTTHCHRKYE)2 (disulfide) [RY-HCH-YE]", "values": [
      {"measurement": "%-Inhib. of HFIP-induced α-syn amyloid formation", "setting": "α-synuclein; 2 molar equiv. inhibitor", "value": "~ 70%"},
      {"measurement": "β-sheet population", "setting": "[4]", "value": 28, "unit": "%"},
      {"measurement": "Folded state population (χF)", "setting": "[4]", "value": "0.28±0.13"}
    ]},
    {"compound": "(RYTTVCIRKYE)2 (disulfide) [RY-VCI-YE]", "values": [
      {"measurement": "%-Inhib. of HFIP-induced α-syn amyloid formation", "setting": "α-synuclein; 1 molar equiv. inhibitor", "value": "~ 50%"},
      {"measurement": "%-Inhib. of HFIP-induced α-syn amyloid formation", "setting": "α-synuclein; 2 molar equiv. inhibitor", "value": "~ 80%"}
    ]},
    {"compound": "GKWITVS-IpPK-KLTVWIp [cp-WW2]", "values": [
      {"measurement": "Binding locus on α-syn from titration shifts in 15N HSQC spectra", "setting": "α-syn [2]", "value": "isolated to the C-terminus"},
      {"measurement": "%-Inhib. of HFIP-induced α-syn amyloid formation", "setting": "α-synuclein; 1 molar equiv. inhibitor", "value": "~ 35%"},
      {"measurement": "%-Inhib. of HFIP-induced α-syn amyloid formation", "setting": "α-synuclein; 2 molar equiv. inhibitor", "value": "~ 65%"}
    ]},
    {"compound": "KCLTVW-IpGK-WITVCA (disulfide) [WW2-DS]", "values": [
      {"measurement": "%-Inhib. of HFIP-induced α-syn amyloid formation", "setting": "α-synuclein; 1 molar equiv. inhibitor", "value": "< 30", "unit": "%"},
      {"measurement": "%-Inhib. of HFIP-induced α-syn amyloid formation", "setting": "α-synuclein; 2 molar equiv. inhibitor", "value": "~ 50%"}
    ]},
    {"compound": "KKLTVW-IpGK-WITVSA [WW2]", "values": [
      {"measurement": "Binding locus on α-syn from titration shifts in 15N HSQC spectra", "setting": "α-syn [2]", "value": "M116-E137 sequence segment"},
      {"measurement": "%-Inhib. of HFIP-induced α-syn amyloid formation", "setting": "α-synuclein; 1 molar equiv. inhibitor", "value": "~ 50%"},
      {"measurement": "%-Inhib. of HFIP-induced α-syn amyloid formation", "setting": "α-synuclein; 2 molar equiv. inhibitor", "value": "~ 75%"}
    ]},
    {"compound": "RAVTW-NPATGK-WITVWE [RAVWW]", "values": [
      {"measurement": "%-Inhib. of HFIP-induced α-syn amyloid formation", "setting": "α-synuclein; 2 molar equiv. inhibitor", "value": "~ 60%"},
      {"measurement": "Formation of off-path (non-amyloid) precipitates in the inhibition assays", "setting": "α-synuclein", "value": "did not produce off-path precipitates"}
    ]},
    {"compound": "RGAVVTGR-NH2 [reference compound]", "values": [
      {"measurement": "Inhibition of α-syn amyloid fibril formation", "setting": "α-syn [5]; 2:1, 1:1 and 1:2 (peptide:α-syn) molar ratios", "value": "completely inhibit"},
      {"measurement": "%-Inhib. of HFIP-induced α-syn amyloid formation", "setting": "α-synuclein; 2 molar equiv. inhibitor", "value": "< 25", "unit": "%"},
      {"measurement": "Inhibitory activity on α-syn amyloid formation (in words)", "setting": "α-synuclein; 4 molar equivalents of the peptide, single experiment", "value": "absence of inhibitory activity"}
    ]},
    {"compound": "RWEKRW-DRGSGR-WFYFND [mWWhp]", "values": [
      {"measurement": "%-Inhib. of HFIP-induced α-syn amyloid formation", "setting": "α-synuclein; 2 molar equiv. inhibitor", "value": "~ 50%"},
      {"measurement": "Formation of off-path (non-amyloid) precipitates in the inhibition assays", "setting": "α-synuclein", "value": "did not produce off-path precipitates"}
    ]},
    {"compound": "RWFYFN-DRGSGK-WEKRWD [cp-mWWhp]", "values": [
      {"measurement": "%-Inhib. of HFIP-induced α-syn amyloid formation", "setting": "α-synuclein; 2 molar equiv. inhibitor", "value": "< 20", "unit": "%"}
    ]},
    {"compound": "VAQKT-(N-Me)V", "values": [
      {"measurement": "Inhibition of α-syn fibril formation", "setting": "α-syn [5]; N-methylation of sites in residues 71–82", "value": "effective inhibitor"}
    ]},
    {"compound": "cyclo-(K-KLTVW-IpGK-WITVS-IpP) (head to tail) [cyclo-WW2]", "values": [
      {"measurement": "Binding locus on α-syn from titration shifts in 15N HSQC spectra", "setting": "α-syn [2]", "value": "Q109/E137-span"},
      {"measurement": "%-Inhib. of HFIP-induced α-syn amyloid formation", "setting": "α-synuclein; 1 molar equiv. inhibitor", "value": "~ 75%"},
      {"measurement": "Inhibitory activity on α-syn β-structure / amyloid formation (in words)", "setting": "α-synuclein; 2:1 peptide to α-syn ratio, 2 vol-% HFIP", "value": "complete inhibition"},
      {"measurement": "%-Inhib. of HFIP-induced α-syn amyloid formation", "setting": "α-synuclein; 2 molar equiv. inhibitor", "value": "> 90", "unit": "%"}
    ]}
  ]
}
